Screening data as filed in PubChem BioAssay.
CHOP inh: CHOP inhibition in unfolded protein response; 220,000 compounds, 3.8% hits; CHO-K1 CHOP-promoter luciferase, tunicamycin-induced, 15-18 h; inhibition, % at 10 µM;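 active means compounds that reduced the stress-induced luciferase reporter signal by more than about 70% of percent inhibition, limit read from the data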
Hsp70 activator: transcriptional activators of Hsp70; HeLa Hsp70 promoter luciferase reporter, luminescence; scaled: vehicle 0, proteasome-inhibitor control 100%; 200,000 compounds, 0.04% hits; activation, % at 10 µM;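 active means activation above the mean across all tested compounds plus 3 SD, cutoff set per campaign, cut at about 5.5% in these data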
S1P3 antag: S1P3 (human) receptor antagonism. inhibition, % at 4.98 µM. 170,000 compounds, 0.27% hits. CHO S1P3 NFAT-BLA reporter, FRET fluorescence, antagonist mode;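 active means inhibition above the plate cutoff, the mean inhibition of test wells on that plate plus 3 SD, cut at about 28% in these data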;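 further: cells challenged with S1P at its EC80 of 0.8 µM; blue over green emission ratio from cleaved BLA substrate after 4 h stimulation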
Mdm2 ligase inh: Mdm2 E3 ligase (human) inhibition; Q00987; cell-based MDM2 ubiquitination luciferase reporter, 2 h; 0 = plate control, 100 = twice control, blank-subtracted; signal enhancement, % at 5 µM; 210,000 compounds, 0.11% hits; AID 1230;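 active means signal enhancement of 30% or more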;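 further: luminescence tracks abundance of the self-degrading MDM2-luciferase fusion protein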
Target sequence (Q00987 whole entry, looked up, the tested form may be a part): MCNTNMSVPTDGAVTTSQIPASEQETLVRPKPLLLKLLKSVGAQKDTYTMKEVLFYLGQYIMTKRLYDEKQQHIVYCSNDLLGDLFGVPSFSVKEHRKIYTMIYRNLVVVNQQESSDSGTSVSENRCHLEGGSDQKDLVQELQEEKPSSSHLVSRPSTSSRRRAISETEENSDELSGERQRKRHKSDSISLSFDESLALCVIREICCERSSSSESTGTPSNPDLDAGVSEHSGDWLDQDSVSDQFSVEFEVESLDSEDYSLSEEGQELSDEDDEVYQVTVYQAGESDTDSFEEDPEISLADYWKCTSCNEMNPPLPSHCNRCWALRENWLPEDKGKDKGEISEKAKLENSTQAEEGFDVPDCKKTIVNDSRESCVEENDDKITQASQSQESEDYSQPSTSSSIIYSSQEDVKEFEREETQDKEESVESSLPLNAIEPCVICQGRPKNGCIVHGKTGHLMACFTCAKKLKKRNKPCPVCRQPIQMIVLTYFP
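Timing – 2 h compound exposure at 37 °C · Assay system – mammalian cells stably expressing self-ubiquitinating, self-degrading MDM2 E3–luciferase fusion · Amount – 2000 cells seeded into each well · Measure – % luminescence enhancement versus blank-corrected plate control mean · Measured by – SteadyLite luminescence, 15 min reagent step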
A number is an active result; - = inactive; . = no result given. Shown are actives, neighbours in structure and some others; about 4% of the full set was active somewhere.

SMILES	CHOP inh	Hsp70 activator	S1P3 antag	Mdm2 ligase inh
COc1cc2c(cc1NC(=O)COC(=O)c1ccc(C(C)(C)C)cc1)oc1ccccc12	78	-	-	-
CCOC(=O)Cc1csc(NC(=O)CSc2nnc(-c3ccc(C)cc3)o2)n1	78	-	-	-
CN1CCN(C(=S)NC(=O)/C=C/c2cccc3ccccc23)CC1	-	-	.	-
O=C1c2[nH]nc(-c3ccccc3O)c2C(c2ccc(F)cc2)N1Cc1ccco1 (stereo unspecified)	81.6	-	-	-
COCCCNCCCOc1ccc(C(C)(C)c2ccccc2)cc1	-	-	-	-
Cc1c([N+](=O)[O-])cc(S(=O)(=O)Nc2ccncc2)cc1[N+](=O)[O-]	-	-	-	-
CCN1CCCC(OC(=O)c2cc(-c3ccc(C)cc3)nc3ccccc23)C1 (stereo unspecified)	-	-	-	-
Brc1ccc(NCc2cccc3ccccc23)nc1	87	-	.	-
CCc1ccc(S(=O)(=O)NCCc2cn3ccc(C)cc3n2)s1	-	-	-	-
CCCCCc1nc2sc3c(c2c(=O)n1NC(=O)c1ccc([N+](=O)[O-])cc1)CC(C)(C)OC3	76	-	-	.
Cc1[nH]c2ccccc2c1C(=O)CSc1nc2ncc(Cl)cc2[nH]1	86	-	-	-
CC(C)CCOc1cccc(OCC(=O)O)c1	86.3	-	-	-
CCC1CCC(C(=O)NC(C(=O)Nc2ccc3c(c2)OCCO3)C(C)C)CC1 (stereo unspecified)	83	-	.	-
O=C(NCCCN1CCOCC1)c1cccnc1SCc1ccccc1Cl	-	-	-	-
CC(C(=O)Nc1nncs1)N1C(=O)C2C3C=CC(C3)C2C1=O (stereo unspecified)	-	-	-	-
CC1CC(C)CN(C(=O)c2ccc3c(c2)N(Cc2ccccc2)CCS3)C1 (stereo unspecified)	73	-	.	-
O=C(NC(=S)NCCO)c1cn(-c2ccccc2)nc1-c1ccccc1	-	-	-	-
Cc1nn(CC(O)COc2ccc3c(c2)CCC3)c(C)c1Br (stereo unspecified)	82	-	.	-
COc1cccc(CNC(=S)Nc2cc(OC)ccc2OC)c1	-	-	-	-
O=S(=O)(c1cccs1)N1CCN(S(=O)(=O)c2cccs2)CC1	-	-	-	-
O=C(Nc1ccc(F)cc1F)c1cc(=O)n(-c2ccccc2)c(=O)[nH]1	-	-	-	-
COc1ccc(Nc2oc(-c3ccc(Cl)cc3)nc2C#N)cc1	85	-	.	-
Cc1cc(C(=O)CCl)c(C)n1-c1cccc([N+](=O)[O-])c1	104	-	-	-
Cc1ccc(CS(=O)(=O)CCC(=O)NCCN2CCCCC2C)cc1 (stereo unspecified)	-	-	-	-
CCOC(=O)c1c(NC(=O)CC2SC(N)=NC2=O)sc2c1CCCC2 (stereo unspecified)	-	-	.	-
SMILES	CHOP inh	Hsp70 activator	S1P3 antag	Mdm2 ligase inh
CN(C)c1ccnc(-n2cccc2/C=N/OCc2cccc(F)c2)c1C#N	-	-	.	-
O=C(Nc1nc(-c2ccccc2)cs1)NC1CCCCC1	93	-	.	-
Cc1ccc(S(=O)(=O)N2CCCCC2)cc1NC(=O)CN1C(=O)CN(C)C1=O	86.2	-	-	-
O=C(CCS(=O)(=O)c1ccccc1)NC12CC3CC(CC(C3)C1)C2	74	-	.	-
Cc1ccc(C)c(Oc2cc(NC(=O)CCCn3nc(C)c([N+](=O)[O-])c3C)cc([N+](=O)[O-])c2)c1	80.2	-	-	-
Cc1nc2ccc(C(=O)N3c4ccccc4CC3C)cc2s1 (stereo unspecified)	-	-	-	-
Cc1ccc(CNS(=O)(=O)c2ccc(C(C)(C)C)cc2)n1C	-	-	-	-
CCOc1ccc(-c2ccc(/C=C3/C(=N)N4C(C)=CSC4=NC3=O)o2)c([N+](=O)[O-])c1	88	-	-	.
C/C(=N\O)C(=O)OC1CC(C)CCC1C(C)C (stereo unspecified)	88	-	-	-
CCOC(=O)c1[nH]c(Cc2[nH]c(C(=O)OCC)c(C)c2CCC(=O)OC)c(CCC(=O)OC)c1C	85	-	-	-
O=C(Nc1ccccc1)C1=C[C@@H](C2CC2)C[C@@H](OCCCCO)O1	-	-	-	.
Cc1cc(S(=O)(=O)NC2CCCCC2)ccc1-n1cnnn1	-	-	-	-
COc1ccc(Oc2nc3ccccc3nc2C(F)(F)F)cc1	70	-	.	-
COc1ccc(C(=O)/C=C/C(=O)N(Cc2ccccc2)C(C(=O)NC2CCCCC2)c2ccncc2)c(O)c1 (stereo unspecified)	-	-	-	-
CCCCn1c(SCc2ccc(Cl)cc2)nc2c1c(=O)[nH]c(=O)n2C	82	-	-	-
COc1ccc(S(=O)(=O)n2cnc3cc(C)c(C)cc32)cc1C	70	-	-	-
O=C(Nc1nc(-c2ccccc2)cs1)C1CCCN(S(=O)(=O)c2ccccc2)C1 (stereo unspecified)	.	-	-	-
CCCC(=O)NC(Nc1cccc(C(F)(F)F)c1)C(Cl)(Cl)Cl (stereo unspecified)	-	-	.	-
Cc1ccc(NC(=O)C(C)c2ccc(-c3ccccc3)c(F)c2)cc1 (stereo unspecified)	73	-	.	-
Cc1ccc2c(c1)[nH]c1c(=O)n(CCN3CCNCC3)cnc12	-	-	-	-
N#Cc1cc2cc3c(cc2nc1SCC(=O)OC1CCCCC1)OCO3	79	-	-	-
CCn1ncc(Br)c1C(=O)Nc1nccs1	77	-	-	-
Cc1cccc(NC(=S)NCc2ccc(F)cc2)c1	-	-	-	-
NS(=O)(=O)c1cccc(NS(=O)(=O)c2cccc(C(F)(F)F)c2)c1	-	.	-	-
CCOc1ccc(Oc2cc(NC(=O)c3ccco3)cc([N+](=O)[O-])c2)cc1	87.4	-	.	-
SMILES	CHOP inh	Hsp70 activator	S1P3 antag	Mdm2 ligase inh
CCCCCn1c(N2CCN(c3cccc(Cl)c3)CC2)nc2c1c(=O)[nH]c(=O)n2C	87	-	-	-
NC(=S)N=Nc1c(O)[nH]c2ccccc12	-	-	-	-
CC1Cc2ccccc2N1CC(=O)NC(c1ccccc1)c1ccccc1 (stereo unspecified)	87	-	-	-
O=C(Nc1ccc(F)cc1)c1ccccc1CC[N+](=O)[O-]	-	-	.	-
CC1CCCC(NC(=O)COC(=O)c2ccccc2NC(=O)c2ccco2)C1C (stereo unspecified)	92	-	.	-
O=C1CC(c2cccc(Cl)c2)c2cc3c(cc2N1)CCC3 (stereo unspecified)	86	-	.	-
CC(C)CCSc1nc2c(c(=O)[nH]c(=O)n2C)n1CCc1ccccc1	88	-	-	-
Cc1ccc(Cl)cc1N1CCN(C(=O)c2ccc(NS(=O)(=O)c3c(C)noc3C)cc2)CC1	-	-	-	-
Oc1ccc(Nc2nc(N3CCCC3)c3ccccc3n2)cc1	.	-	-	-
O=S(=O)(NC1CC1)c1ccc(S(=O)(=O)N2CCCc3ccccc32)cc1	73	-	-	-
COc1ccc(Cn2c(SCc3ccc(C)cc3)nc3cc(OC)c(OC)cc3c2=N)cc1Cl	72	-	.	-
CN1CC(=O)N2[C@H](c3ccc4c(c3)OCO4)c3[nH]c4ccccc4c3C[C@@H]2C1=O	-	-	-	.
O=C(Cn1cnc2ccccc21)N/N=C/c1ccccc1[N+](=O)[O-]	-	-	-	-
